Measurements: ChEMBL document CHEMBL3271934, “Inhibition of separated forms of phosphodiesterases from pig coronary arteries by uracils and by 7-substituted derivatives of 1-methyl-3-isobutylxanthine” (J Med Chem, 1976)
Activity calls are given as the source filed them. The rule behind the calls is not given here.

Assays:
[1] = species on record: Sus scrofa; test: Inhibition of phosphodiesterase (peak-1) isolated from pig coronary artery assessed as inhibition of cGMP hydrolysis at 10^-4 M using 1 uM cGMP substrate in presence of 3% Me2SO
Method in brief: (§1)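 Percent inhibition was measured at a single 10^-4 M concentration against a separated pig coronary artery phosphodiesterase form. Conditions: 1 μM substrate, 30°, 30 min, enzyme dilution giving 10–20% uninhibited hydrolysis, final 3% Me2SO in all tubes including blank. Peak I was assayed with an optimal amount of activator (15 μg protein). Results are duplicate determinations, mean ± SEM over separate enzyme preparations.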

[2] = species on record: Sus scrofa; test: Inhibition of phosphodiesterase (peak-1) isolated from pig coronary artery assessed as inhibition of cAMP hydrolysis at 10^-4 M using 1 uM cAMP substrate in presence of 3% Me2SO; method in brief: as §1
[3] = species on record: Sus scrofa; test: Inhibition of phosphodiesterase (peak-2) isolated from pig coronary artery assessed as inhibition of cAMP hydrolysis at 10^-4 M using 1 uM cAMP substrate in presence of 3% Me2SO; method in brief: as §1
[4] = Inhibition of phosphodiesterase (peak-1) isolated from pig coronary artery assessed as inhibition of cGMP hydrolysis using 1 uM cGMP substrate in presence of 3% Me2SO; details: Sus scrofa; read-out: I50
Method in brief: (§2)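 Enzyme is a separated phosphodiesterase form from pig coronary arteries, assayed with 1 μM substrate at 30° for 30 min. Enzyme dilution gave 10–20% hydrolysis without inhibitor. Compounds were added from 30% Me2SO, giving a final 3% Me2SO in all tubes. Peak I received an optimal amount of activator (15 μg protein). I50 was read from concentration–percent inhibition curves spanning 10^-7 to 10^-4 M (10^-3 M if soluble). MIX reference was run each experiment. Results are mean ± SEM of duplicate determinations across enzyme preparations.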

[5] = Inhibition of phosphodiesterase (peak-1) isolated from pig coronary artery assessed as inhibition of cAMP hydrolysis using 1 uM cAMP substrate in presence of 3% Me2SO; details: Sus scrofa; read-out: I50; method in brief: as §2
[6] = Inhibition of phosphodiesterase (peak-2) isolated from pig coronary artery assessed as inhibition of cAMP hydrolysis using 1 uM cAMP substrate in presence of 3% Me2SO; details: Sus scrofa; read-out: I50; method in brief: as §2
[7] = species on record: Sus scrofa; test: Inhibition of phosphodiesterase (peak-1) isolated from pig coronary artery assessed as inhibition of cGMP hydrolysis at 10^-7 to 10^-4 M using 1 uM cGMP substrate in presence of 3% EtOH
[8] = species on record: Sus scrofa; test: Inhibition of phosphodiesterase (peak-1) isolated from pig coronary artery assessed as inhibition of cAMP hydrolysis at 10^-7 to 10^-4 M using 1 uM cAMP substrate in presence of 3% EtOH
[9] = species on record: Sus scrofa; test: Inhibition of phosphodiesterase (peak-2) isolated from pig coronary artery assessed as inhibition of cAMP hydrolysis at 10^-7 to 10^-4 M using 1 uM cAMP substrate in presence of 3% EtOH

Compound | inhibition [1] [%] | inhibition [2] [%] | inhibition [3] [%] | IC50 [4] [µM] | IC50 [5] [µM] | IC50 [6] [µM] | inhibition [7] | inhibition [8] | inhibition [9]
CC(C)Cn1c(N)c(NCc2ccccc2)c(=O)n(C)c1=O | 30 | 37 | 9 | – | – | – | – | – | –
CC(C)Cn1c(=O)n(C)c(=S)c2c1ncn2Cc1ccccc1 | – | – | – | 3.3 | 2.7 | 28 | – | – | –
CC(C)CCn1cnc2c1c(=O)n(C)c(=O)n2CC(C)C | – | – | 36 | 16 | 19 | > 100 | – | – | –
CC(C)Cn1c(=O)n(C)c(=O)c2c1ncn2Cc1ccc(Cl)cc1 | – | – | – | 2.1 | 2.3 | 43 | – | – | –
Cn1c(N)c(NCc2ccccc2)c(=O)n(C)c1=O | 17 | 26 | 15 | – | – | – | – | – | –
COc1ccccc1Cn1cnc2c1c(=O)n(C)c(=O)n2CC(C)C | – | – | – | 26 | 19 | 75 | – | – | –
CC(C)Cn1c(=O)n(C)c(=O)c2c1ncn2CCc1ccccc1 | – | – | 41 | 28 | 17 | > 100 | – | – | –
CC(C)Cn1c(=O)n(C)c(=O)c2c1ncn2Cc1ccncc1 | – | – | 30 | 146 | 105 | > 300 | – | – | –
CC(C)Cn1c(=O)n(C)c(=O)c2c1ncn2CC1CC1 | – | – | – | 6.1 | 3.7 | 20 | – | – | –
CC(C)Cn1cc(NCc2ccccc2)c(=O)n(C)c1=O | 10 | 17 | 6 | – | – | – | – | – | –
CC(C)Cn1c(=O)n(C)c(=O)c2nc[nH]c21 [ISOBUTYLMETHYLXANTHINE] | – | – | – | 6.3 | 3.9 | 15 | Active | Active | Active
CC(C)Cn1c(=O)n(C)c(=O)c2c1ncn2Cc1cccc(Cl)c1 | – | – | – | 2.1 | 1.3 | 48 | – | – | –
CC(C)Cn1c(=O)n(C)c(=O)c2c1ncn2Cc1ccccc1[N+](=O)[O-] | – | – | – | 60 | 41 | 142 | – | – | –
CC(C)Cn1c(=O)n(C)c(=O)c2c1ncn2C | – | – | – | 65 | 55 | 126 | – | – | –
CC(C)Cn1c(=O)n(C)c(=O)c2c1ncn2Cc1ccc([N+](=O)[O-])cc1 | – | – | 44 | 34 | 27 | > 100 | – | – | –
CC(C)Cn1c(=O)n(C)c(=S)c2[nH]cnc21 | – | – | – | 7.1 | 5.5 | 6.8 | – | – | –
COc1cc(Cn2cnc3c2c(=O)n(C)c(=O)n3CC(C)C)cc(OC)c1OC | – | – | 31 | 46 | 35 | > 100 | – | – | –
C#CCn1cnc2c1c(=O)n(C)c(=O)n2CC(C)C | – | – | – | 36 | 28 | 65 | – | – | –
CC(C)Cn1c(=O)n(C)c(=O)c2c1ncn2Cc1ccccc1 | – | – | – | 4.4 | 3.6 | 108 | Active | Active | Active
